Converted amounts (≈) assume the structure as drawn.
Columns and labels:
Assay type in all cases: functional
Enterococcus faecium = experiment: In vitro minimum inhibitory concentration against Enterococcus faecium ATCC 8043 using brain-heart infusion agar
Outline: (§1)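 Overnight cultures were grown in BHI broth at 36 °C. Twofold dilutions of a 2000 µg/mL stock were made in BHI agar, giving 200–0.005 µg/mL. Plates received about 10^4 organisms and were incubated for 18 h at 36 °C. MIC was the lowest concentration with no visible growth on the plate.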

Acinetobacter = experiment: In vitro minimum inhibitory concentration against Acinetobacter CMX 669 using brain-heart infusion agar; outline: as §1
Pseudomonas aeruginosa [1] = experiment: In vitro minimum inhibitory concentration against Pseudomonas aeruginosa K799 / WT using brain-heart infusion agar; outline: as §1
Escherichia coli = experiment: In vitro minimum inhibitory concentration against Escherichia coli Juhl using brain-heart infusion agar; outline: as §1
Staphylococcus aureus [2] = experiment: In vitro minimum inhibitory concentration against Staphylococcus aureus ATCC 6538P using brain-heart infusion agar; outline: as §1
Staphylococcus aureus [3] = experiment: In vitro minimum inhibitory concentration against Staphylococcus aureus A 5177 using brain-heart infusion agar; outline: as §1
Staphylococcus aureus [4] = experiment: In vitro minimum inhibitory concentration against Staphylococcus aureus CMX 553 using brain-heart infusion agar; outline: as §1
Streptococcus agalactiae = experiment: In vitro minimum inhibitory concentration against Streptococcus agalactiae CMX 508 using brain-heart infusion agar; outline: as §1
Streptococcus equinus = experiment: In vitro minimum inhibitory concentration against Streptococcus bovis A5169 using brain-heart infusion agar; outline: as §1
Streptococcus pyogenes = experiment: In vitro minimum inhibitory concentration against Streptococcus pyogenes 930 using brain-heart infusion agar; outline: as §1
[5] = tested on: Staphylococcus epidermidis; experiment: In vitro minimum inhibitory concentration against Staphylococcus epidermidis 3159 using brain-heart infusion agar; outline: as §1
Klebsiella aerogenes = experiment: In vitro minimum inhibitory concentration against Enterobacter aerogenes ATCC 13048 using brain-heart infusion agar; outline: as §1
Pseudomonas aeruginosa [6] = experiment: In vitro minimum inhibitory concentration against Pseudomonas aeruginosa A5007 using brain-heart infusion agar; outline: as §1
Klebsiella pneumoniae [7] = experiment: In vitro minimum inhibitory concentration against Klebsiella pneumoniae 8045 using brain-heart infusion agar; outline: as §1
Staphylococcus aureus [8] = experiment: In vitro minimum inhibitory concentration against Staphylococcus aureus NCTC 10649 using brain-heart infusion agar; outline: as §1
Staphylococcus aureus [9] = experiment: In vivo antibacterial activity against Staphylococcus aureus NCTC 10649 infected mouse by oral administration
Outline: (§2)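 Compound was given in water or in dilute NaOH diluted with water, orally or subcutaneously. The dose was split equally between 1 and 5 h post-infection. Groups were 10 mice at ≥3 dose levels. ED50 was calculated from day-6 cumulative mortality by the trimmed Logit method.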

Staphylococcus aureus [10] = experiment: In vivo antibacterial activity against Staphylococcus aureus NCTC 10649 infected mouse by subcutaneous administration; conditions: sc; outline: as §2
Klebsiella pneumoniae [11] = experiment: In vitro minimum inhibitory concentration brain-heart infusion agar; outline: as §1
Pseudomonas aeruginosa [12] = experiment: Not Plasmodium species

SMILES | MIC (Enterococcus faecium) [µg/mL] | MIC (Acinetobacter) [µg/mL] | MIC (Pseudomonas aeruginosa [1]) [µg/mL] | MIC (Escherichia coli) [µg/mL] | MIC (Staphylococcus aureus [2]) [µg/mL] | MIC (Staphylococcus aureus [3]) [µg/mL] | MIC (Staphylococcus aureus [4]) [µg/mL] | MIC (Streptococcus agalactiae) [µg/mL] | MIC (Streptococcus equinus) [µg/mL] | MIC (Streptococcus pyogenes) [µg/mL] | MIC [5] [µg/mL] | MIC (Klebsiella aerogenes) [µg/mL] | MIC (Pseudomonas aeruginosa [6]) [µg/mL] | MIC (Klebsiella pneumoniae [7]) [µg/mL] | MIC (Staphylococcus aureus [8]) [µg/mL] | ED50 (Staphylococcus aureus [9]) [mg/kg] | ED50 (Staphylococcus aureus [10]) [mg/kg] | MIC (Klebsiella pneumoniae [11]) [µg/mL] | MIC (Pseudomonas aeruginosa [12]) [µg/mL]
NC1CCN(c2nc3c(cc2F)c(=O)c(C(=O)O)cn3C2CC2)C1 (stereo not given) | 0.39 (≈ 1.17 µM) | 0.1 (≈ 0.301 µM) | 0.1 (≈ 0.301 µM) | 0.01 (≈ 0.0301 µM) | 0.1 (≈ 0.301 µM) | 0.2 (≈ 0.602 µM) | 0.1 (≈ 0.301 µM) | 0.39 (≈ 1.17 µM) | 0.78 (≈ 2.35 µM) | 0.39 (≈ 1.17 µM) | 0.1 (≈ 0.301 µM) | 0.02 (≈ 0.0602 µM) | 0.1 (≈ 0.301 µM) | 0.01 (≈ 0.0301 µM) |  |  |  |  | 
O=C1CCN(c2cc3c(cc2F)c(=O)c(C(=O)O)cn3C2CC2)C1 | > 100 | 50 (≈ 151 µM) | > 100 | 6.2 (≈ 18.8 µM) | 1.56 (≈ 4.72 µM) | 3.1 (≈ 9.38 µM) | 3.1 (≈ 9.38 µM) | 100 (≈ 303 µM) | > 100 | > 100 | 3.1 (≈ 9.38 µM) | 12.5 (≈ 37.8 µM) | > 100 | 6.2 (≈ 18.8 µM) | 1.56 (≈ 4.72 µM) |  |  |  | 
O=C1CCN(c2nc3c(cc2F)c(=O)c(C(=O)O)cn3-c2ccc(F)cc2F)CC1 | 1.56 (≈ 3.74 µM) | 1.56 (≈ 3.74 µM) | 3.1 (≈ 7.43 µM) | 0.39 (≈ 0.934 µM) | 0.05 (≈ 0.12 µM) | 0.1 (≈ 0.24 µM) | 0.1 (≈ 0.24 µM) | 1.56 (≈ 3.74 µM) | 3.1 (≈ 7.43 µM) | 1.56 (≈ 3.74 µM) | 0.2 (≈ 0.479 µM) | 3.1 (≈ 7.43 µM) | 12.5 (≈ 30 µM) | 0.39 (≈ 0.934 µM) | 0.1 (≈ 0.24 µM) |  |  |  | 
O=C(O)c1cn(-c2ccc(F)cc2F)c2nc(N3CCC(=NO)CC3)c(F)cc2c1=O | 1.56 (≈ 3.61 µM) | 3.1 (≈ 7.17 µM) | 6.2 (≈ 14.3 µM) | 0.78 (≈ 1.8 µM) | 0.05 (≈ 0.116 µM) | 0.1 (≈ 0.231 µM) | 0.2 (≈ 0.463 µM) | 0.78 (≈ 1.8 µM) | 3.1 (≈ 7.17 µM) | 1.56 (≈ 3.61 µM) | 0.2 (≈ 0.463 µM) | 3.1 (≈ 7.17 µM) | 12.5 (≈ 28.9 µM) | 0.78 (≈ 1.8 µM) | 0.1 (≈ 0.231 µM) | > 8 | > 2 |  | 
O=C(O)c1cn(C2CC2)c2c(F)c(N3CC/C(=N\O)C3)c(F)cc2c1=O | 0.1 (≈ 0.275 µM) | 0.2 (≈ 0.55 µM) | 0.78 (≈ 2.15 µM) | 0.02 (≈ 0.055 µM) | < 0.005 | 0.01 (≈ 0.0275 µM) | 0.02 (≈ 0.055 µM) | 0.1 (≈ 0.275 µM) | 0.2 (≈ 0.55 µM) | 0.1 (≈ 0.275 µM) | 0.02 (≈ 0.055 µM) | 0.39 (≈ 1.07 µM) | 0.78 (≈ 2.15 µM) | 0.05 (≈ 0.138 µM) | 0.01 (≈ 0.0275 µM) | 3 | 1.5 |  | 
O=C1CCN(c2c(F)cc3c(=O)c(C(=O)O)cn(C4CC4)c3c2F)C1 | 6.2 (≈ 17.8 µM) | 3.1 (≈ 8.9 µM) | 50 (≈ 144 µM) | 0.39 (≈ 1.12 µM) | 0.78 (≈ 2.24 µM) | 0.78 (≈ 2.24 µM) | 0.39 (≈ 1.12 µM) | 12.5 (≈ 35.9 µM) | 50 (≈ 144 µM) | 25 (≈ 71.8 µM) | 1.56 (≈ 4.48 µM) | 1.56 (≈ 4.48 µM) | 50 (≈ 144 µM) | 0.39 (≈ 1.12 µM) | 0.39 (≈ 1.12 µM) |  |  |  | 
O=C(O)c1cn(C2CC2)c2nc(N3CC/C(=N\O)C3)c(F)cc2c1=O | 0.39 (≈ 1.13 µM) | 0.2 (≈ 0.578 µM) |  | 0.02 (≈ 0.0578 µM) | 0.02 (≈ 0.0578 µM) | 0.05 (≈ 0.144 µM) | 0.05 (≈ 0.144 µM) | 0.2 (≈ 0.578 µM) | 0.78 (≈ 2.25 µM) | 0.39 (≈ 1.13 µM) | 0.05 (≈ 0.144 µM) | 0.2 (≈ 0.578 µM) | > 100 |  | 0.05 (≈ 0.144 µM) |  |  | 0.05 (≈ 0.144 µM) | 0.78 (≈ 2.25 µM)
O=C(O)c1cn(C2CC2)c2c(F)c(N3CCC(=NO)CC3)c(F)cc2c1=O | 0.2 (≈ 0.53 µM) | 0.39 (≈ 1.03 µM) | 1.56 (≈ 4.13 µM) | 0.2 (≈ 0.53 µM) | 0.01 (≈ 0.0265 µM) | 0.02 (≈ 0.053 µM) | 0.05 (≈ 0.133 µM) | 0.2 (≈ 0.53 µM) | 0.39 (≈ 1.03 µM) | 0.1 (≈ 0.265 µM) | 0.02 (≈ 0.053 µM) | 0.39 (≈ 1.03 µM) | 3.1 (≈ 8.22 µM) | 0.1 (≈ 0.265 µM) | 0.02 (≈ 0.053 µM) | 3 | 6.7 |  | 
O=C1CCN(c2cc3c(cc2F)c(=O)c(C(=O)O)cn3-c2ccc(F)cc2F)C1 | 25 (≈ 62.1 µM) | 12.5 (≈ 31.1 µM) | 50 (≈ 124 µM) | 12.5 (≈ 31.1 µM) | 0.39 (≈ 0.969 µM) | 1.56 (≈ 3.88 µM) | 1.56 (≈ 3.88 µM) | 12.5 (≈ 31.1 µM) | > 100 | 25 (≈ 62.1 µM) | 1.56 (≈ 3.88 µM) | 12.5 (≈ 31.1 µM) | > 100 | 6.2 (≈ 15.4 µM) | 0.39 (≈ 0.969 µM) |  |  |  | 

Source: ChEMBL document CHEMBL1125434, “Preparation and in vitro and in vivo evaluation of quinolones with selective activity against gram-positive organisms” (1992)
